# Laboratory results: article PMC4235474 (Clinical Pharmacology : Advances and Applications, 2014)
# Several values for one entry are separate records, joined by “and”; a condition that tells them apart may be missing. Identical values can stand only once. Like-named read-outs stand apart in the source and are kept apart here. Marks after values point to notes of the source that are not given here.
# What was measured:
# [1] = cited from earlier work; for fluctuation in mean concentrations / mean terminal half-life: apixaban 2.5 mg BID, multiple ascending dose study
# [2] = cited from earlier work
# [3] = Multiple-dose steady-state plasma pharmacokinetics; format: in vivo, healthy subjects (human); details: for Coefficient of variation (intersubject variability) for exposure parameters (AUC0–24, Cmax, Cmin): apixaban 2.5 mg BID
# [4] = target: factor Xa (Bos taurus, UniProt P00743); assay: Steady-state plasma anti-factor Xa activity; format: in vivo, healthy subjects (human); details: for slope of concentration–AXA linear regression: AXA versus plasma concentration, P<0.0001 between drugs; for intercept in regression equation anti-FXa vs plasma concentration / slope in regression equation anti-FXa vs plasma concentration: Figure 4 regression equation; for AXA Tpeak median (min–max): time of peak anti-FXa activity, day 4 steady state; for AXA AUC(0–24) G mean (CV): 0 to 24 hours after morning dose, rivaroxaban 10 mg QD
# Sequence of factor Xa (P00743 234-492 limits assumed): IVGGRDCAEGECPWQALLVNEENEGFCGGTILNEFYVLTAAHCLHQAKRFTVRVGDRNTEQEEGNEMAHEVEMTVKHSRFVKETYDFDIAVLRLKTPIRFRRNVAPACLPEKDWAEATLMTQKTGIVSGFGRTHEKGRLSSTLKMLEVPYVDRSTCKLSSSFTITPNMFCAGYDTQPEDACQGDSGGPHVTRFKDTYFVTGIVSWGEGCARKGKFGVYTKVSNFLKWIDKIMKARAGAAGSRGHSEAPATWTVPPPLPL
# Sequence of factor Xa (P00743 41-180 partner limits assumed): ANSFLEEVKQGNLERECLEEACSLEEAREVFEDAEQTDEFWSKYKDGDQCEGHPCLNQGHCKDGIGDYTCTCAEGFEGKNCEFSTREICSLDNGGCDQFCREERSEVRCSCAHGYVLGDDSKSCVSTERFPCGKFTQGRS
# [5] = tested on: healthy subjects; assay: Safety and tolerability; format: in vivo, human; details: for deaths or serious AEs: during the study; for number of subjects reporting AEs: of 14 subjects; for tolerability: rivaroxaban 10 mg QD, apixaban 2.5 mg BID for 4 days
# Outline: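 Randomized open-label two-period crossover in healthy volunteers housed in a clinical unit. Each took two oral factor Xa inhibitors for 4 days: one at 2.5 mg twice daily, the other at 10 mg once daily. Physical exam, vital signs, 12-lead ECG and blood/urine labs were done at screening, before each period and at discharge. AEs were monitored throughout, MedDRA-coded, and graded for severity, onset, drug relationship and outcome.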
# [6] = tested on: prothrombin time; details: at a concentration of 1,000 ng/mL; cited from earlier work
# [7] = VTEp patients; cited from earlier work
# [8] = day 4 steady state, rivaroxaban 10 mg QD
# [9] = day 4 steady state, rivaroxaban 10 mg QD, apixaban 2.5 mg BID oral, N=14
smiles,measurement,setting,value
"COc1ccc(-n2nc(C(N)=O)c3c2C(=O)N(c2ccc(N4CCCCC4=O)cc2)CC3)cc1 [Apixaban, apixaban]",time to steady state,[1]; BID dosing,2 to 3 days
same,fluctuation in mean concentrations,[1]; Japanese subjects,~ 4.2
same,mean terminal half-life,[1]; Japanese subjects,9.7 h
same,fluctuation in mean concentrations,[1]; Western subjects,~ 3.0
same,mean terminal half-life,[1]; Western subjects,8.1 h
same,terminal half-life,[1],~ 12 hours
same,time to maximal plasma concentrations after administration,[1],~ 3 hours
same,accumulation,[1]; following BID dosing,< 2 fold
same,bioavailability,[1]; not significantly influenced by dose or meals,~ 50%
same,Protein binding,[2],~ 87%
same,"T1/2 Mean (SD), terminal half-life","[3]; after last dose on day 4 (apixaban: evening dose; rivaroxaban: morning dose), N=14",8.65 (2.19) ^* h
same,"Coefficient of variation (intersubject variability) for exposure parameters (AUC0–24, Cmax, Cmin)",[3]; [8],20%–24%
same,Cmax G mean (%CV),[3]; [9],80.5 (23) ng/mL
same,Tmax,"[3]; human, plasma, oral",2 h
same,AUC(0-t),"[3]; human, plasma, oral, 2.5 mg",527 ng·h/mL
same,AXA AUC(0–12) G mean (CV),"[4]; 0 to 12 hours after morning dose, day 4, apixaban 2.5 mg BID, N=14",7.42 (21) IU · h/mL
same,slope of concentration–AXA linear regression,[4],0.0134 IU/ng
same,intercept in regression equation anti-FXa vs plasma concentration,[4],0.02753
same,slope in regression equation anti-FXa vs plasma concentration,[4],0.01342
same,AXA T1/2 Mean (SD),"[4]; determined after evening dose on day 4, apixaban 2.5 mg BID",8.9 h and 8.91 (2.46) ^‡ h
same,AXA Tpeak median (min–max),[4]; N=14,2.00 (1.00–3.00) h
same,AXA Tpeak median (min–max),"[4]; N=14, listed as apixaban",2 h
same,deaths or serious AEs,[5],No deaths or serious AEs
same,number of subjects reporting AEs,[5],eight
same,tolerability,[5],well-tolerated
"O=C(NC[C@H]1CN(c2ccc(N3CCOCC3=O)cc2)C(=O)O1)c1ccc(Cl)s1 [Rivaroxaban, rivaroxaban]",terminal half-life,[1],~ 10 hours
same,time to maximal plasma concentrations after administration,[1],~ 3 hours
same,bioavailability,[1]; depending on dose and administration with a meal,66%–100%
same,accumulation,[1]; following QD administration,does not show appreciable accumulation
same,half-life,"[1]; rivaroxaban 5 mg QD, healthy subjects",8.4 h
same,Protein binding,[2],~ 93%
same,"AUC0–24 at steady state, rivaroxaban higher than apixaban",[3]; daily AUC,~ 17%
same,"Cmax, rivaroxaban relative to apixaban (higher)",[3]; day 4,~ 2 fold
same,"Cmin, rivaroxaban lower than apixaban",[3]; day 4,~ 40%
same,"Coefficient of variation (intersubject variability) for exposure parameters (AUC0–24, Cmax, Cmin)",[3]; [8],29%–46%
same,Cmin G mean (%CV),[3]; [9],10.1 (39) ng/mL
same,"Cmax/Cmin ratio, rivaroxaban relative to apixaban","[3]; geometric mean ratio, 90% CI: 2.82–4.61",3.6 fold
same,AXA AUC(0–24) G mean (CV),"[4]; day 4, apixaban 2.5 mg BID, N=14",17.8 (29) IU · h/mL
same,AXA AUC(0–24) G mean (CV),"[4]; day 4, apixaban 2.5 mg BID, N=14, listed as rivaroxaban",17.8 IU · h/mL
same,slope of concentration–AXA linear regression,[4],0.0172 IU/ng
same,intercept in regression equation anti-FXa vs plasma concentration,[4],−0.03215
same,slope in regression equation anti-FXa vs plasma concentration,[4],0.01719
same,"AXA AUC(0–24), rivaroxaban higher than apixaban",[4]; geometric mean,~ 34%
same,"AXA AUC(0–24), rivaroxaban relative to apixaban (higher)",[4]; steady state,~1.3 fold
same,"Peak AXA, rivaroxaban relative to apixaban (higher)",[4]; steady state,~ 2.5 fold
same,"trough AXA, rivaroxaban lower than apixaban",[4]; steady state,~ 30%
same,AXA Tpeak median (min–max),[4]; N=14,2.00 (1.00–3.00) h
same,AXA Tpeak median (min–max),"[4]; N=14, listed as rivaroxaban",2 h
same,effect in the prothrombin time assay,[6],greater effect than apixaban
same,Cmax/Cmin ratio,[7],~ 7
same,number of AEs reported,"[5]; after start of study medication, 14 subjects, all mild",Twelve
same,deaths or serious AEs,[5],No deaths or serious AEs
same,number of subjects reporting AEs,[5],seven
same,tolerability,[5],well-tolerated
